Laboratory results as given in ChEMBL document CHEMBL3397001, “Metabolic glycoengineering sensitizes drug-resistant pancreatic cancer cells to tyrosine kinase inhibitors erlotinib and gefitinib” (2015).
Calls of active or inactive are those of the source.

Assays:
SW1990 [1] = experiment: Potentiation of erlotinib-induced antiproliferative effect against human SW1990 cells assessed as combination index pre-treated with 12.5 and 25 uM compound for 48 hrs followed by erlotinib exposure for additional after 72 hrs by cell counting method; type: functional
Method in brief: (§1)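 Cells given sugar analog (0, 25 or 50 μM; 12.5 or 25 μM for the azido analog) plus a concentration range of erlotinib or gefitinib, and growth inhibition measured. Synergy expressed as Combination Index, CI = D1/(Dx)1 + D2/(Dx)2, plotted against percent inhibition. At least 3 biological replicates; mean ± SEM.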

SW1990 [2] = experiment: Inhibition of cell proliferation of human SW1990 cells at <25 uM after 72 hrs by cell counting method
[3] = biological target: Epidermal growth factor receptor (Homo sapiens) (UniProt P00533); experiment: Inhibition of EGFR-mediated STAT3 phosphorylation in human SW1990 cells at 25 to 100 uM by Western blotting method; type: cell-based
Chain of Epidermal growth factor receptor (Homo sapiens) (P00533 whole entry): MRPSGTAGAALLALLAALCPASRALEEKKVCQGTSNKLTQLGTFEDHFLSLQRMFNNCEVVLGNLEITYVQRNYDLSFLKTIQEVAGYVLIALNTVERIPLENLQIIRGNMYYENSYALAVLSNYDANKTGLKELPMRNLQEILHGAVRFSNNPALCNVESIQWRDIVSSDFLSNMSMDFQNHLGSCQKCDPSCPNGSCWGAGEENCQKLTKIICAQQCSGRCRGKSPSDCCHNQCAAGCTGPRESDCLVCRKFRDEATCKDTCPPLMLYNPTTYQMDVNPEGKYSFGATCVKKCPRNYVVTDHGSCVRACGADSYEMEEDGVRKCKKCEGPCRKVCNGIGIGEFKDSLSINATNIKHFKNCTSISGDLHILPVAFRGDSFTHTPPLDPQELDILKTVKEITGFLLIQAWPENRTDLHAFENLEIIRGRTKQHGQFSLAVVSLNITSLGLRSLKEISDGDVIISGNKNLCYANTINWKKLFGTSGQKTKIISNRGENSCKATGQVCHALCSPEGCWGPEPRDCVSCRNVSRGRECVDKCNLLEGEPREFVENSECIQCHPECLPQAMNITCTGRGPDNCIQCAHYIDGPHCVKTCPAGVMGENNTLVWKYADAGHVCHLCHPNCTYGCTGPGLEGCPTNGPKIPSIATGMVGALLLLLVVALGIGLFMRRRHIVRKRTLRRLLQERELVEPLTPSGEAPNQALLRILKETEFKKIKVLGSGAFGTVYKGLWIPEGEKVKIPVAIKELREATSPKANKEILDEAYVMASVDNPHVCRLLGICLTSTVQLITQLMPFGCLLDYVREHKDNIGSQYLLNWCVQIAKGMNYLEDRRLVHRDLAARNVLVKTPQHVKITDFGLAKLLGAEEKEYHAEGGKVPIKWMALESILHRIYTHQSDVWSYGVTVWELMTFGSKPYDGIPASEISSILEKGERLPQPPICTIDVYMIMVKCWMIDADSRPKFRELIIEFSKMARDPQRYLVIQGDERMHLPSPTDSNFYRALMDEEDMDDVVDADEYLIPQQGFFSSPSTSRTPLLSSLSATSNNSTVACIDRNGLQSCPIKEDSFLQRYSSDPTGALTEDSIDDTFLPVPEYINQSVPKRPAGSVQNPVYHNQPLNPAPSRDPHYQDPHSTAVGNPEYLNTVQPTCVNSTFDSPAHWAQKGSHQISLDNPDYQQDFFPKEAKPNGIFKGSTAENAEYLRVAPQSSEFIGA
Method in brief: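 Cells treated at several analog concentrations; lysates immunoblotted for phospho-STAT3, with band intensity quantified by densitometry. At least 3 biological replicates; mean + SEM; p < 0.05.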

SW1990 [4] = experiment: Potentiation of erlotinib-induced antiproliferative effect against human SW1990 cells pre-treated with 25 uM compound for 48 hrs followed by erlotinib exposure for additional after 72 hrs by cell counting method; type: functional, cell-based; method in brief: as §1
SW1990 [5] = experiment: Potentiation of erlotinib-induced antiproliferative effect against human SW1990 cells assessed as combination index pre-treated with 50 uM compound for 48 hrs followed by erlotinib exposure for additional after 72 hrs by cell counting method; type: functional; method in brief: as §1
SW1990 [6] = experiment: Inhibition of cell proliferation of human SW1990 cells at 100 to 300 uM after 48 hrs by cell counting method; type: functional, cell-based
SW1990 [7] = experiment: Potentiation of erlotinib-induced antiproliferative effect against human SW1990 cells pre-treated with 50 uM compound for 48 hrs followed by erlotinib exposure for additional after 72 hrs by cell counting method; type: functional, cell-based; method in brief: as §1
[8] = biological target: Epidermal growth factor receptor (Homo sapiens) (UniProt P00533); experiment: Inhibition of Alexa fluor 488-labeled EGFbinding to EGFR in human SW1990 cells assessed as reduction in available surface bound EGFR at 100 uM after 1 hr by flow cytometry; type: cell-based
Method in brief: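 Intact cells incubated with Alexa Fluor 488-labeled EGF for one hour at room temperature, then surface-bound label read by flow cytometry (saturation binding). At least 3 biological replicates; mean ± SEM.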

[9] = biological target: Epidermal growth factor receptor (Homo sapiens) (UniProt P00533); experiment: Increase in sialylation of EGFR in human SW1990 cells after 48 hrs by mass spectrometry based glycosite and glycan analysis method; type: cell-based
Method in brief: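 EGFR sialylation in treated cells assessed by mass spectrometry-based glycosite and glycan analysis.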

SW1990 [10] = experiment: Potentiation of gefitinib-induced antiproliferative effect against human SW1990 cells assessed as combination index pre-treated with 50 uM compound for 48 hrs […] for additional after 72 hrs by cell counting method; type: functional; method in brief: as §1
SW1990 [11] = experiment: Effect on total EGFR levels in human SW1990 cells at 25 to 100 uM by Western blotting method; type: functional, cell-based
Method in brief: (§2)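 Cells exposed to increasing analog levels; lysates immunoblotted for phospho-EGFR and total EGFR. Significance threshold p < 0.05.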

[12] = biological target: Epidermal growth factor receptor (Homo sapiens) (UniProt P00533); experiment: Inhibition of EGFR phosphorylation in human SW1990 cells at 25 to 100 uM by Western blotting method; type: cell-based; method in brief: as §2
SW1990 [13] = experiment: Potentiation of gefitinib-induced antiproliferative effect against human SW1990 cells pre-treated with 50 uM compound for 48 hrs […] for additional after 72 hrs by cell counting method; type: functional, cell-based; method in brief: as §1
SW1990 [14] = experiment: Potentiation of gefitinib-induced antiproliferative effect against human SW1990 cells pre-treated with 25 uM compound for 48 hrs […] for additional after 72 hrs by cell counting method; type: functional, cell-based; method in brief: as §1
SW1990 [15] = experiment: Inhibition of cell proliferation of human SW1990 cells at 25 and 50 uM after 48 hrs by cell counting method; type: functional, cell-based
[16] = biological target: Epidermal growth factor receptor (Homo sapiens) (UniProt P00533); experiment: Inhibition of EGFR phosphorylation in human SW1990 cells at 50 and 100 uM by immunofluorescence assay; type: cell-based
Method in brief: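 Treated cells stimulated with EGF for 2.0 min, fixed, stained with anti-p-EGFR plus FITC-labeled anti-rabbit secondary and DAPI, then imaged by immunofluorescence microscopy.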

| SMILES | CI (SW1990 [1]) | inhibition (SW1990 [2]) | inhibition [3] | Activity (SW1990 [4]) | CI (SW1990 [5]) | inhibition (SW1990 [6]) | Activity (SW1990 [7]) | inhibition [8] | fold change (FC) [9] | CI (SW1990 [10]) | Activity (SW1990 [11]) | inhibition [12] | Activity (SW1990 [13]) | Activity (SW1990 [14]) | inhibition (SW1990 [15]) | inhibition [16] |
| --- | --- | --- | --- | --- | --- | --- | --- | --- | --- | --- | --- | --- | --- | --- | --- | --- |
| CCCC(=O)OC1O[C@H](CO)[C@@H](OC(=O)CCC)[C@H](OC(=O)CCC)[C@@H]1NC(=O)CN=[N+]=[N-] (stereo partly specified) | 0.34 | Active | – | – | – | – | – | – | – | – | – | – | – | – | – | – |
| CCCC(=O)OC1O[C@H](CO)[C@@H](OC(=O)CCC)[C@H](OC(=O)CCC)[C@@H]1NC(C)=O (stereo partly specified) | – | – | Dose-dependent effect | Active | 0.23 | Active | Active | Active | 2 | 0.23 | inactive | Active | Active | Active | inactive | Active |
